Laboratory results published in ChEMBL document CHEMBL1138647, “Carbonic anhydrase inhibitors. Design of anticonvulsant sulfonamides incorporating indane moieties” (Bioorg Med Chem Lett, 2004).

Each molecule was assayed on Mus musculus (assay: Percent of mice (n=8) protected against seizures induced by a maximal electroshock (50mA,0.2s) after 30 mg/kg compound was injected intraperitoneally). Conditions: route intraperitoneal.
Assay type: functional
How it was run: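 Mice, n = 8 per group, received 30mg/kg ip 3h before a maximal electroshock (50mA, 0.2s). The read-out was the percentage of animals protected against the induced seizures.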

| SMILES | Protected mice |
| --- | --- |
| NS(=O)(=O)c1ccc2c(c1)CC(NC(=O)c1c(F)c(F)c(F)c(F)c1F)C2 (centres undefined) | 38% |
| CC(=O)NC1Cc2ccc(S(N)(=O)=O)cc2C1 (centres undefined) | 38% |
| COc1ccc(Cl)cc1C(=O)NC1Cc2ccc(S(N)(=O)=O)cc2C1.O (centres undefined) | 38% |
| NC1Cc2ccc(S(=O)(=O)O)cc2C1 (centres undefined) | 0% |
| NS(=O)(=O)c1ccc2c(c1)CC(NC(=O)c1c(F)c(F)cc(F)c1F)C2 (centres undefined) | 13% |
| CC(=O)NC1Cc2ccc(S(=O)(=O)O)cc2C1.O (centres undefined) | 0% |
| NS(=O)(=O)c1ccc2c(c1)CC(NC(=O)c1ccc(Cl)cc1)C2 (centres undefined) | 31% |
| Cl.NC1Cc2ccc(S(N)(=O)=O)cc2C1 (centres undefined) | 0% |
| CC(=O)/N=c1/sc(S(N)(=O)=O)nn1C [METHAZOLAMIDE] | 100% |
